{"source": "PubChem BioAssay AID652203", "about": "(Vanderbilt Specialized Chemistry Center, 2013)", "biological_target": "Metabotropic glutamate receptor 7 (Rattus norvegicus) (UniProt P35400)", "sequence (P35400 whole entry, looked up)": "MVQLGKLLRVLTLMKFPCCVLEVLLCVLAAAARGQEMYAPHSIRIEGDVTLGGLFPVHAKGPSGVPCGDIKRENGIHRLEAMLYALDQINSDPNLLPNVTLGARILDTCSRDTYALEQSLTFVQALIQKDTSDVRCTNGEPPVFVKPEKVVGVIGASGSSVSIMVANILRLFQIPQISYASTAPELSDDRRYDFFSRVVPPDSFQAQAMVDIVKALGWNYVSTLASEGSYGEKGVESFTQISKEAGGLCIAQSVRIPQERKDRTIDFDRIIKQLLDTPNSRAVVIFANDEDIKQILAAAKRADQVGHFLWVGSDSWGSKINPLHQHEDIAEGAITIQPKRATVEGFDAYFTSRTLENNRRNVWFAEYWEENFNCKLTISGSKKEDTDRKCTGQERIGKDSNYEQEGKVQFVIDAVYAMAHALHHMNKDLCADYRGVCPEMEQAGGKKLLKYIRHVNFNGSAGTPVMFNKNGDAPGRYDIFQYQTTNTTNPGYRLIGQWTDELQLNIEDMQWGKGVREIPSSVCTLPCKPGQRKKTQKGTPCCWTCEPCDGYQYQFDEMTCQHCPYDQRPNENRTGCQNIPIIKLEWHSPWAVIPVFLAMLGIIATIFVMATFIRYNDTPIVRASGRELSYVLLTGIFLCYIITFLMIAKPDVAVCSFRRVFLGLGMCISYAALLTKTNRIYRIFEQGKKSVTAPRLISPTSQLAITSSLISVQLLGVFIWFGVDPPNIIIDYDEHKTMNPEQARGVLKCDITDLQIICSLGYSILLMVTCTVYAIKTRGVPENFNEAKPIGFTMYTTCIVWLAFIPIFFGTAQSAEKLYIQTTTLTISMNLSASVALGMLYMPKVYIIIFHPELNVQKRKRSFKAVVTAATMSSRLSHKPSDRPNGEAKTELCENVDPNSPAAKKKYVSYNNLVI", "assay": "mGlu7 modulation of L-AP4 calcium response, selectivity assay for mGlu5 silent allosteric modulator project, cell-based, rat, TRex293, Galpha15, Fluo4 calcium (AID 652203)", "details": "rmGlu7+Galpha15 TRex293, L-AP4 calcium Fluo4 fold shift; at 10 µM", "procedure,_shortened": "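Material: rat mGlu7 co-expressed with Galpha15 in TRex293 cells; reagent: L-AP4, 3.9 µM–1 mM, 9 concentrations; dosing: 10 µM compound, 1% DMSO; incubation: compound added at 20 s, L-AP4 added at 80 s; detection: Fluo4 fluorescence measuring intracellular calcium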", "note": "Calls of active or inactive are those of the source. The rule behind the calls is not given here."}
{"smiles": "O=C(c1ccc(C#Cc2cccc(F)c2)cn1)N1CC2CC2C1", "note": "(stereo unspecified)", "values": [{"measurement": "fold shift of L-AP4 EC50", "result": "0.696 (inactive)"}]}
